According to PubChem BioAssay AID463079 (The Scripps Research Institute Molecular Screening Center, 2010):
In all, about 330,000 compounds went through this assay and about 2,000 (0.61%) were called active.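 How the source made its calls: active means inhibition above that plate's mean sample inhibition plus 3 SD (cut at about 26% in these data); inactive means the rest.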 This excerpt belongs to a sample that is enriched for actives.

Assay: ATP-evoked calcium signal inhibitors, parental CHO, primary screen, counter-screen for OX1R antagonist project, cell-based, fluorescence, Fluo-8 calcium dye (AID 463079);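 further: 0% = ATP-challenged DMSO wells and 100% = DMSO wells without ATP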
Conditions: parental CHO-K1, ATP-induced calcium, Fluo-8 fluorescence; at 5.6 µM; stronger effect = higher value
How it was run: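 material = parental CHO cells | also added = ATP as calcium-mobilizing challenge | dosing = single point at 5.6 µM | detection = intracellular calcium via Fluo-8 no-wash fluorescent dye | read-out = % inhibition | benchmarks = low control ATP plus DMSO, high control DMSO only | repeats = one well per compound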

Row | Structure (SMILES) | inhibition
1 | O=C(/C=C/c1ccc2c(c1)OCCO2)c1ccc(O)cc1 | 3.62% (inactive)
2 | CC(=O)c1c(C)oc2ccc(NS(=O)(=O)c3ccccc3)cc12 | -0.19% (inactive)
3 | Cc1nn(C)cc1N1C(=O)c2cccc3c(N)ccc(c23)C1=O | 36.8% (active)
4 | C/C(=N\NC(=O)c1ccc(CSc2nc(C)cc(C)n2)cc1)C1CCCCC1 | -15.5% (inactive)
5 | CN(Cc1cccnc1)C(=O)c1cc(COc2ccc3ncccc3c2)on1 | 41.8% (active)
6 | CN(C)CCCNC(=S)N1CCN(c2nc(-c3ccccc3)cs2)CC1 | -5.41% (inactive)
7 | CC(C)(C)CN1C(=O)C(=O)NC[C@H]1Cc1cccc2ccccc12 | -9.71% (inactive)
8 | Cc1occc(=O)c1OCc1ccc(F)cc1 | -7.75% (inactive)
9 | COc1cc(NC(=O)CSc2nnc3ccc(-c4ccncc4)nn23)cc(OC)c1 | -9.28% (inactive)
10 | CCOC(=O)[C@H]1[C@H]2COc3ccccc3[C@@H]2N2C(=O)CN(Cc3ccccc3)C(=O)[C@@]12C | -31.8% (inactive)
11 | COC(=O)CNS(=O)(=O)c1ccc(OC)cc1 | 4.49% (inactive)
12 | CCCCCCCCCCOC(=O)Cn1c(COc2cccc(OC)c2)[n+](C)c2ccccc21 | 43.2% (active)
13 | CC[n+]1cc(C)ccc1/C=C/c1ccc(N(C)C)cc1 | 51.9% (active)
14 | C[C@H](NC(=O)OC(C)(C)C)c1nnc(SCC(=O)Nc2ccc(Br)cc2)o1 | -14.8% (inactive)
15 | COCc1c(C(=O)OCC(=O)Nc2ccc(OC(F)F)cc2)oc2ccccc12 | -11.9% (inactive)
16 | CC[C@]12c3[nH]c4cc(CCC(=O)N(C)C)ccc4c3CCN1C(=O)[C@@H](CC(=O)NCCCN(C)C)C[C@@H]2C(=O)N1CCN(C(=O)c2ccco2)CC1 | -12.2% (inactive)
17 | Cc1cc(C)cc(Oc2nc3c(C)cccn3c(=O)c2/C=C(\C#N)C(=O)NC2CCS(=O)(=O)C2)c1 (stereo not given) | -10.7% (inactive)
18 | O=C(CN1CCN(S(=O)(=O)c2cc(Cl)ccc2Cl)CC1)c1ccc(O)c(O)c1 | -11.1% (inactive)
19 | CCOc1ccc(NS(=O)(=O)c2ccc(C)c(C(N)=O)c2)cc1 | -5.42% (inactive)
20 | O=C1[C@@H](c2ccccc2)[C@@H](c2ccccc2)N1c1cccnc1 | 3.04% (inactive)
21 | CCCc1ccc(-c2c(C)sc(NC(=O)c3ccnn3C)c2C#N)cc1 | 37% (active)
22 | COc1ccc(NC(=O)CSCc2ccc([N+](=O)[O-])cc2)cc1OC | -6.67% (inactive)
23 | O=c1c2ccccc2nc2n1C(CSc1ccc(F)cc1)CN2 (stereo not given) | -3.49% (inactive)
24 | CC#CC[N+](C)(C)CCCCCC | -6.39% (inactive)
25 | CC(C)CC(CC(C)C)=NNC(=O)c1ccc(CSc2nncn2C)cc1 | -6.24% (inactive)
